Bioassay records as filed in PubChem.
Rows were chosen to be rich in hits. Some 2.6% of all compounds tested hit in one or more screens of this group.
FN deposition inh = inhibitors of fibronectin matrix deposition, primary screen, AH1F cells, Alexa488-fibronectin fluorescence, plate reader | AH1F fibroblasts, overnight | inhibition, % at 12.6 µM | 0.086% of 350,000 active;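 active = mean inhibition across replicates of 30% or more, regardless of how many single replicates reach that level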;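 note: positive control wells lacked labelled fibronectin entirely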
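Assay system: AH1F fibroblast monolayer, labelled fibronectin deposition. Amount: 10000 cells per well. Also added: labelled fibronectin 24 nM. Compound: single-point pinned compound. Incubation: cell attachment 1 h, compound and FN exposure overnight. Detection: fluorescence after three HBSS washes, excitation 485 nm, emission 525 nm. Read-out: inhibition of fibronectin deposition signal.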
miR-122 sensor = miR-122 Renilla sensor signal increase in Huh7, primary screen, miR-122 inhibitor project, cell-based, single point, plate reader; Huh7 miR-122 Renilla luciferase sensor, 48 h; neutral wells = 0, positive control = 100; activation (reporter increase), % at 12.5 µM; 0.3% of 340,000 active;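 active = mean replicate activation score at least 90 and every replicate individually at or above 90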;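 note: higher luciferase means less miR-122 activity so hits act as miR-122 inhibitors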
Env fusion inh = inhibitors of HIV-1 Env-driven cell-cell fusion, primary screen, HeLa-JRFL effector, CEM21 target cells, luciferase; inhibition, % at 12.3 µM; 1.1% of 360,000 active; AID 651610, 2012;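 active = mean replicate inhibition score of at least 50 and every replicate individually at or above 50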;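 note: 0% = plate neutral controls and 100% = maraviroc near 300 nM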
S100A4 inh HTS = inhibitors of S100A4-myosin IIA peptide binding, primary screen, biochemical, fluorescence polarization, TAMRA-MyoIIA peptide | Protein S100-A4 (Homo sapiens), P26447 | inhibition, % at 10.7 µM | 0.14% of 360,000 active | AID 652163, 2013;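 active = mean inhibition of at least 70% across replicates, with every replicate also reaching that level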
Target sequence (P26447 whole entry, looked up): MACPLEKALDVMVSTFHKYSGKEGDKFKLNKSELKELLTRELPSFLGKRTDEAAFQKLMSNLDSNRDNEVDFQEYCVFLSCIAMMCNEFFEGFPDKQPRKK
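assay system = human S100A4 monomer with TAMRA-labelled myosin IIA peptide | also added = labelled myosin peptide probe, 5 nM | incubation = 5 min between mix addition and reading | control set = DMSO and TFP controls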
Vif inh = HIV Vif self-association inhibitors, primary screen, imaging, HEK293T, single point; HEK293T cells, Vif self-association by quenched fluorescence, 24 h; inhibition, % at 7.49 µM; 0.35% of 340,000 active; AID 602346, 2012; in the data active = inhibition above about 50%, passing the limit was not always enough
rRNA inh HTS = reduced GFP signal of wild-type E. coli, primary screen, bacterial rRNA inhibitor project, GFP/RFP fluorescence, OD600, single point. 1.6% of 350,000 active. AID 720706, 2013. E. coli WT GFP vs humanized-ribosome RFP mutants, 24 h; active compounds read low; DMSO median 0, no signal -100. GFP signal change (wild-type ribosome), % (test concentration not listed);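 active = significant combined selectivity score with lowered wild-type GFP, culture density cut under 30%, mutant RFP and density less affected; inactive = any of these conditions unmet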
* marks the source's active call; other numbers are inactive results; ? = inconclusive; . = no result shown; [ ] = another dose, or the depositor's remark.

SMILES	FN deposition inh	miR-122 sensor	Env fusion inh	S100A4 inh HTS	Vif inh	rRNA inh HTS
CC(=O)Nc1ccc(C(=O)CSc2nnnn2C)cc1	10.6	5.4	-11.5	2.4	-2.9	9.4
CC(C)(O)C#Cc1ccc([C@H]2[C@H](CO)N3CCCCN(C(=O)c4ccc(F)cc4)C[C@@H]23)cc1	.	17.9[16.7 µM]	.	104.4*	.	3.3
CCOc1ccc(NC(=O)CCc2c(C)noc2C)cc1OC	-0.6	-5.0	.	-19.6	4.1	.
C[C@H](NC(=O)Cc1cccc2ccccc12)C(=O)NCc1ccccc1	-2.9	.	3.1	-2.4	1.3	-31.6*
Cc1c(C(=O)NCCSCc2cccc(C(F)(F)F)c2)cnn1-c1ccc(F)cc1	-14.2	-7.7	25.4	2.5	-1.2	-36.6*
CCC(C)(C)c1ccc(OCCCC[n+]2cccc(C)c2C)c(C(C)(C)CC)c1	-1.6	-23.8	99.2*	-4.7	-5.2	.
C=CCC(=O)OCCCCCCOc1ccc(C(=O)O)cc1	10.1	-2.9	-9.1	.	-4.5	.
COc1cc(/C=C2\SC(=S)N(NC(=O)c3ccccc3O)C2=O)ccc1O	2.4	3.3	1.6	-13.1	-3.2	-40.9
CC(C)C#Cc1ccc2c(c1)O[C@@H](CN(C)C(=O)C1CCCCC1)[C@H](C)CN([C@H](C)CO)S2(=O)=O	.	-5.3[16.7 µM]	57.8*[16.7 µM]	.	.	2.1
Cc1cccc(S(=O)(=O)N2CCCCN3[C@H](CO)[C@@H](c4ccc(C#CC(C)C)cc4)[C@H]3C2)c1	.	1.6[16.7 µM]	.	-2.5	.	-29.1
O=C(Cc1c(Cl)cccc1Cl)Nc1ccncc1Cl	.	.	61.2*	-8.3	-10.9	-1.3
COc1ccccc1NC(=O)NCCc1c[nH]c2ccccc12	-9.5	11.1	-1.9	5.7	-1.9	-21.8*
O=C1Nc2ccc(S(=O)(=O)NCCCO)c3cccc1c23	6.6	82.3	2.3	-3.2	21.9	-21.7
O=[N+]([O-])c1ccccc1S(=O)(=O)Oc1ccc(/C=N/n2cnnc2)cc1	.	.	.	.	-10.4	.
COc1ccc(Cl)cc1NC(=O)CN(C)C(=O)c1sc2ccccc2c1Cl	2.8	24.9	25.3	1.6	-2.7	-0.6
O=C(CC1C(=O)NCCN1C(=O)Nc1ccccc1)Nc1cc(Cl)ccc1Cl (stereo not given)	-7.4	-7.9	-0.9	-1.4	-5.7	-25.4*
CCC(=O)N(C)C[C@H]1Oc2cc(-c3ccccc3OC)ccc2S(=O)(=O)N([C@@H](C)CO)C[C@H]1C	.	10.3[16.7 µM]	-14.0[16.7 µM]	3.5	.	2.7
CCCNC(=O)C[C@@H]1C[C@H]2c3cc(NC(=O)CN(C)C)ccc3O[C@H]2[C@@H](CO)O1	2.6	6.3[16.7 µM]	42.2[16.7 µM]	.	.	1.4
O=C(CN1CCOCC1)NCC[C@H]1CC[C@@H](NC(=O)c2ccc3c(c2)OCO3)[C@@H](CO)O1	-8.5	.	1.2[16.7 µM]	-34.0	.	2.2
Cc1ccc(C)c(S(=O)(=O)Nc2ccc3sc(C)nc3c2)c1	-4.8	427.9*	-12.1	.	-2.5	.
CCCC#Cc1ccc2c(c1)O[C@H](CN(C)S(=O)(=O)c1cccc(OC)c1)[C@H](C)CN([C@H](C)CO)S2(=O)=O	-10.7	56.8	38.2[16.7 µM]	-5.1	-2.6	7.1
C=C(NC(=O)C(=C)NC(=O)c1csc(C2=NC3c4csc(n4)C4NC(=O)c5csc(n5)C(C(C)(O)C(C)O)NC(=O)C5CSC(=N5)/C(=C/C)NC(=O)C(C(C)O)NC(=O)c5csc(n5)C3(CC2)NC(=O)C(C)NC(=O)C(=C)NC(=O)C(=C)NC(=O)C(C(C)C)NC2C=Cc3c(C(C)O)cc(nc3C2O)C(=O)OC4C)n1)C(N)=O (stereo not given)	-3.9	.	3.7	-7.6	175.6*	0.6
C[C@H](CO)N1C[C@H](C)[C@@H](CN(C)C(=O)Nc2cccc3ccccc23)Oc2ccc(NC(=O)Nc3ccc(F)cc3)cc2CC1=O	.	6.4[16.7 µM]	12.3[16.7 µM]	1.8	.	0.1
COc1ccc(COC(=O)C2=C(C)NC(=O)NC2c2ccc(OC)cc2)cc1 (stereo not given)	-10.6	-1.7	72.3*	-3.8	-8.1	4.7
COc1ccccc1-c1cccc2nccn12	-7.3	-0.3	-3.2	0.1	66.8*	9.1
SMILES	FN deposition inh	miR-122 sensor	Env fusion inh	S100A4 inh HTS	Vif inh	rRNA inh HTS
COc1ccc(NC(=O)C2CCN(c3cc(-c4ccccc4)nc4ncnn34)CC2)cc1OC	1.8	.	60.1*	.	-6.4	.
O=C(N[C@H]1CC[C@H](CCNC(=O)C2CCCCC2)O[C@H]1CO)c1ccccn1	.	.	11.2[16.7 µM]	-1.8	.	-1.9
CC[C@@]12C(=O)N(c3cccc(Br)c3)C(=O)N1[C@H](c1cccc(C)c1)[C@@H]1C(=O)N(Cc3ccccc3)C(=O)[C@@H]12	7.2	1.7	64.7*	.	-5.1	.
COc1cccc(S(=O)(=O)N2CC3(CN(C(=O)Nc4cccc(F)c4)[C@@H](CO)c4[nH]c5cc(OC)ccc5c43)C2)c1	.	.	93.3*[16.7 µM]	3.1	.	-3.5
COc1ccc(NC(=O)C2(C)Cc3c(-c4cccc(NC(C)=O)c4)ccnc3O2)cn1 (stereo not given)	-4.6	8.3	-115.1	1.0	58.4*	-3.3
COC(=O)[C@H]1[C@H](CO)[C@H]2Cn3c(ccc(-c4ccccc4F)c3=O)[C@H]2N1Cc1cccnc1	.	3.2[16.7 µM]	.	3.7	.	-0.6
COc1ccc(OC)c(-c2nn(-c3ccccc3)cc2C(=O)NCC(c2ccco2)N2CCCC2)c1 (stereo not given)	-5.5	-3.9	4.1	18.3	54.5*	-3.0
Cc1cc(C)cc(C(O)c2ncc(-c3ccccc3F)[nH]2)c1 (stereo not given)	-6.3	109.8*	-10.0	2.1	-4.4	4.5
C[C@@H]1CN([C@H](C)CO)C(=O)c2cccc(NS(=O)(=O)c3cn(C)cn3)c2O[C@H]1CN(C)Cc1ccc(C(F)(F)F)cc1	.	21.1[16.7 µM]	-22.1[16.7 µM]	-14.3	.	2.1
Cc1cccc(C(=O)OCC(=O)NCc2ccco2)c1	3.7	14.2	65.9*	4.8	-15.3	9.5
Cc1ccccc1OCC(O)Cn1c(Br)nc2c1c(=O)n(C)c(=O)n2C (stereo not given)	4.4	7.4	-7.6	1.3	-20.6	-6.5
CN[C@H]1CCc2cc(OC)c(OC)c(OC)c2-c2ccc(N(C)CC(OC)OC)c(=O)cc21	0.5	130.2*	-118.1	1.2	20.2	12.7
CCc1nnc(NC(=O)[C@@H](NC(=O)c2cccc(S(=O)(=O)N(CC)CC)c2)C(C)C)s1	4.3	-5.6	70.4*	.	-4.2	.
Cc1cccc(NC(=O)C2CCN(S(=O)(=O)c3ccc4c(c3)OCCO4)CC2)n1	3.3	.	.	15.6	.	-7.0
CCOc1cc(/C=C2\CN(CC)C/C(=C\c3ccc(O)c(OCC)c3)C2=O)ccc1O	0.6	-35.8	66.6*	-7.3	?	-10.1
COc1ccccc1CNCC(=O)Nc1cc(S(=O)(=O)N2CCCCCC2)ccc1Cl	0.6	.	-3.2	-4.8	-6.5	-31.1*
